Test results: ChEMBL document CHEMBL1136257, “New highly active taxoids from 9beta-dihydrobaccatin-9,10-acetals. Part 3” (Bioorg Med Chem Lett, 2003)
Converted amounts (≈) assume the structure as drawn.

What was measured:
[1] = tested on: Mus musculus; test: Maximum rate of body weight loss was determined in mice inoculated with B16 melanoma BL6 cells sc at a dose 8 mg/kg by intravenous administration; type: functional
Summary of the method: (§1)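 On day 0, B16 melanoma BL6 cells (cultured line) were implanted subcutaneously into C57BL/6 mice, six per group. A single iv or oral dose was given on day 4, and body weight was followed. BWLmax (%) is the maximum rate of body weight loss; a value below 0 means no loss.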

[2] = tested on: Mus musculus; test: Maximum rate of body weight loss was determined in mice inoculated with B16 melanoma BL6 cells sc at a dose 27 mg/kg by peroral administration; type: functional; settings: route oral; summary of the method: as §1
[3] = tested on: PC-12; test: Cytotoxic activity against human lung cancer PC-12 cell line
[4] = tested on: Mus musculus; test: Mortality was determined in mice inoculated with B16 melanoma BL6 cells sc at a dose 12 mg/kg by peroral administration; 0/6; type: functional; settings: route oral
[5] = tested on: Mus musculus; test: Mean tumor weight was determined in mice inoculated with B16 melanoma BL6 cells sc at a dose 18 mg/kg po [IR (%) = (1-TWt/TWc)*100]; type: functional
Summary of the method: (§2)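 C57BL/6 mice (six per group) received subcutaneous B16 melanoma BL6 cells on day 0 and a single iv or oral dose on day 4. Tumors were excised and weighed on day 15. Inhibition rate IR (%) = (1 − mean treated tumor weight/mean control tumor weight) × 100.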

[6] = tested on: Mus musculus; test: Maximum rate of body weight loss was determined in mice inoculated with B16 melanoma BL6 cells sc at a dose 18 mg/kg by peroral administration; type: functional; settings: route oral; summary of the method: as §1
[7] = tested on: Mus musculus; test: Mortality was determined in mice inoculated with B16 melanoma BL6 cells sc at a dose 8 mg/kg by intravenous administration; 0/6; type: functional
[8] = Solubility in water using UV assay; type: physicochemical
[9] = tested on: Mus musculus; test: Maximum rate of body weight loss was determined in mice inoculated with B16 melanoma BL6 cells sc at a dose 12 mg/kg by intravenous administration; type: functional; summary of the method: as §1
[10] = tested on: Mus musculus; test: Maximum rate of body weight loss was determined in mice inoculated with B16 melanoma BL6 cells sc at a dose 40.5 mg/kg by peroral administration; type: functional; settings: route oral; summary of the method: as §1
[11] = tested on: Mus musculus; test: Mortality was determined in mice inoculated with B16 melanoma BL6 cells sc at a dose 40.5 mg/kg by peroral administration; 0/6; type: functional; settings: route oral
[12] = tested on: Mus musculus; test: Mean tumor weight was determined in mice inoculated with B16 melanoma BL6 cells sc at a dose 12 mg/kg po [IR (%) = (1-TWt/TWc)*100]; type: functional; summary of the method: as §2
[13] = tested on: Mus musculus; test: Maximum rate of body weight loss was determined in mice inoculated with B16 melanoma BL6 cells sc at a dose 12 mg/kg by peroral administration; type: functional; settings: route oral; summary of the method: as §1
[14] = tested on: Mus musculus; test: Mortality was determined in mice inoculated with B16 melanoma BL6 cells sc at a dose 27 mg/kg by peroral administration; 0/6; type: functional; settings: route oral
[15] = Solubility of compound in JP2 at pH 6.8 using UV assay; type: physicochemical; settings: JP2, pH 6.8
[16] = tested on: Mus musculus; test: Mortality was determined in mice inoculated with B16 melanoma BL6 cells sc at a dose 12 mg/kg by intravenous administration; 0/6; type: functional
[17] = tested on: Mus musculus; test: Mortality was determined in mice inoculated with B16 melanoma BL6 cells sc at a dose 27 mg/kg by intravenous administration; 0/6; type: functional
[18] = tested on: P388; test: Cytotoxic activity against mouse leukemia P388 cell line; type: functional
Summary of the method: (§3)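 Growth inhibition (IC50) of mouse leukemia P388 and human lung cancer PC-6 and PC-12 cells after 72 h continuous exposure to compound; IC50 taken as the concentration giving 50% growth inhibition.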

[19] = tested on: Mus musculus; test: Mean tumor weight was determined in mice inoculated with B16 melanoma BL6 cells sc at a dose 40.5 mg/kg po [IR (%) = (1-TWt/TWc)*100]; type: functional; summary of the method: as §2
[20] = tested on: Mus musculus; test: Mean tumor weight was determined in mice inoculated with B16 melanoma BL6 cells sc at a dose 12 mg/kg iv [IR (%) = (1-TWt/TWc)*100]; type: functional; summary of the method: as §2
[21] = Solubility of compound in JP1 at pH 1.2 using UV assay; type: physicochemical; settings: JP1, pH 1.2
[22] = tested on: Mus musculus; test: Mean tumor weight was determined in mice inoculated with B16 melanoma BL6 cells sc at a dose 27 mg/kg po [IR (%) = (1-TWt/TWc)*100]; type: functional; summary of the method: as §2
[23] = tested on: Mus musculus; test: Maximum rate of body weight loss was determined in mice inoculated with B16 melanoma BL6 cells sc at a dose 27 mg/kg by intravenous administration; type: functional; summary of the method: as §1
[24] = tested on: PC-6; test: Cytotoxic activity against human lung cancer PC-6 cell line; type: functional; summary of the method: as §3
[25] = tested on: Mus musculus; test: Mean tumor weight was determined in mice inoculated with B16 melanoma BL6 cells sc at a dose 27 mg/kg iv [IR (%) = (1-TWt/TWc)*100]; type: functional; summary of the method: as §2
[26] = tested on: Mus musculus; test: Mean tumor weight was determined in mice inoculated with B16 melanoma BL6 cells sc at a dose 18 mg/kg iv [IR (%) = (1-TWt/TWc)*100]; type: functional; summary of the method: as §2
[27] = tested on: Mus musculus; test: Mortality was determined in mice inoculated with B16 melanoma BL6 cells sc at a dose 18 mg/kg by intravenous administration; 0/6; type: functional
[28] = tested on: Mus musculus; test: Mean tumor weight was determined in mice inoculated with B16 melanoma BL6 cells sc at a dose 8 mg/kg iv [IR (%) = (1-TWt/TWc)*100]; type: functional; summary of the method: as §2
[29] = tested on: Mus musculus; test: Mortality was determined in mice inoculated with B16 melanoma BL6 cells sc at a dose 18 mg/kg by peroral administration; 0/6; type: functional; settings: route oral
[30] = tested on: Mus musculus; test: Maximum rate of body weight loss was determined in mice inoculated with B16 melanoma BL6 cells sc at a dose 18 mg/kg by intravenous administration; type: functional; summary of the method: as §1

Question: With `CC(=O)O[C@@]12CO[C@@H]1CC[C@@]1(C)[C@@H]3O[C@H](CN4CCOCC4)O[C@@H]3C3=C(C)[C@@H](OC(=O)[C@](C)(O)[C@@H](NC(=O)c4ccccc4)c4ccccn4)C[C@@](O)([C@@H](OC(=O)c4ccccc4)[C@@H]12)C3(C)C` as the molecule, how does the BWLmax [1] read?
Answer: The BWLmax was <0%.

Question: What about the BWLmax [2] of the same molecule?
Answer: The BWLmax was <0%.

Question: And the GI50 [3]?
Answer: Its GI50 is 0.57 ng/mL (≈ 0.000617 µM).

Question: And the Mortality [4]?
Answer: Its Mortality is 0.

Question: What about the IR [5] of the same molecule?
Answer: Its IR is 59.7%.

Question: What about the BWLmax [6] of the same molecule?
Answer: The BWLmax was <0%.

Question: And the Mortality [7]?
Answer: The Mortality was 0.

Question: And the solubility [8]?
Answer: Its solubility is < 4 µg/mL.

Question: What about the BWLmax [9] of the same molecule?
Answer: The BWLmax was <0%.

Question: And the BWLmax [10]?
Answer: Its BWLmax is 4.1%.

Question: And the Mortality [11]?
Answer: The Mortality was 0.

Question: And the IR [12]?
Answer: Its IR is 23.4%.

Question: What about the BWLmax [13] of the same molecule?
Answer: Its BWLmax is <0%.

Question: And the Mortality [14]?
Answer: Its Mortality is 0.

Question: What about the solubility [15] of the same molecule?
Answer: The solubility was < 4 µg/mL.

Question: What about the Mortality [16] of the same molecule?
Answer: Its Mortality is 0.

Question: What about the Mortality [17] of the same molecule?
Answer: Its Mortality is 0.

Question: What about the GI50 [18] of the same molecule?
Answer: The GI50 was 0.19 ng/mL (≈ 0.000206 µM).

Question: What about the IR [19] of the same molecule?
Answer: The IR was 96.9%.

Question: What about the IR [20] of the same molecule?
Answer: Its IR is 75.4%.

Question: And the solubility [21]?
Answer: The solubility was > 1800 µg/mL.

Question: What about the IR [22] of the same molecule?
Answer: Its IR is 91.3%.

Question: And the BWLmax [23]?
Answer: Its BWLmax is 2.4%.

Question: What about the GI50 [24] of the same molecule?
Answer: The GI50 was 0.45 ng/mL (≈ 0.000487 µM).

Question: What about the IR [25] of the same molecule?
Answer: The IR was 95.8%.

Question: And the IR [26]?
Answer: The IR was 89.8%.

Question: And the Mortality [27]?
Answer: Its Mortality is 0.

Question: What about the IR [28] of the same molecule?
Answer: The IR was 61.3%.

Question: And the Mortality [29]?
Answer: The Mortality was 0.

Question: And the BWLmax [30]?
Answer: The BWLmax was <0%.

Question: With `CC(=O)O[C@@]12CO[C@@H]1CC[C@@]1(C)[C@@H]3O[C@H](CN4CCOCC4)O[C@@H]3C3=C(C)[C@@H](OC(=O)[C@H](O)[C@@H](NC(=O)OC(C)(C)C)c4ccccc4)C[C@@](O)([C@@H](OC(=O)c4ccccc4)[C@@H]12)C3(C)C` as the molecule, how does the GI50 [3] read?
Answer: The GI50 was 0.02 ng/mL (≈ 2.21e-05 µM).

Question: And the solubility [8]?
Answer: The solubility was < 4 µg/mL.

Question: What about the solubility [15] of the same molecule?
Answer: Its solubility is < 4 µg/mL.

Question: And the GI50 [18]?
Answer: The GI50 was 0.02 ng/mL (≈ 2.21e-05 µM).

Question: What about the solubility [21] of the same molecule?
Answer: Its solubility is 1200 µg/mL (≈ 1330 µM).

Question: And the GI50 [24]?
Answer: Its GI50 is 0.38 ng/mL (≈ 0.00042 µM).

Question: With `CC(=O)O[C@H]1C(=O)[C@@]2(C)[C@H]([C@H](OC(=O)c3ccccc3)[C@]3(O)C[C@H](OC(=O)[C@H](O)[C@@H](NC(=O)c4ccccc4)c4ccccc4)C(C)=C1C3(C)C)[C@]1(OC(C)=O)CO[C@@H]1C[C@@H]2O` [PACLITAXEL] as the molecule, how does the GI50 [3] read?
Answer: The GI50 was 539 ng/mL (≈ 0.631 µM).

Question: What about the GI50 [18] of the same molecule?
Answer: Its GI50 is 2.93 ng/mL (≈ 0.00343 µM).

Question: What about the GI50 [24] of the same molecule?
Answer: The GI50 was 1.27 ng/mL (≈ 0.00149 µM).
